# ChEMBL document CHEMBL2202986, “Guaianolide sesquiterpene lactones, a source to discover agents that selectively inhibit acute myelogenous leukemia stem and progenitor cells” (J Med Chem, 2012)
# Columns and labels:
# [1] = Half life in mouse at 100 mg/kg, iv; type: ADME, organism-based; parameters: dose 100 mg/kg, route intravenous; conditions: in vivo
# Method in brief: (§1)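 Male Kunming mice (20 2 g), fasted 12 h before dosing with water available, given DMAMCL as an aqueous solution iv (n = 5). Blood was drawn from the orbital veins at set times. DMAMCL and MCL in plasma were measured, and parameters were derived by a noncompartmental model.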
# [2] = test system: Mus musculus; test: Toxicity in BALB/c mouse assessed as pathological changes in liver at 500 mg/kg, po administered every day for 7 days by hematoxylin-eosin staining method; conditions: in vivo, 168 h
# [3] = Total clearance in mouse at 150 mg/kg, po; type: ADME, organism-based; parameters: dose 150 mg/kg, route oral; conditions: in vivo
# Method in brief: (§2)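 Male Kunming mice (20 2 g), fasted 12 h before dosing with water available, given DMAMCL as an aqueous solution po (n = 5). Blood was drawn from the orbital veins at set times. Plasma DMAMCL and MCL were followed, and parameters came from noncompartmental analysis.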
# [4] = Toxicity in po dosed BALB/c mouse administered every day for 7 days; conditions: in vivo
# [5] = test system: Mus musculus; test: Toxicity in BALB/c mouse assessed as pathological changes in lung at 500 mg/kg, po administered every day for 7 days by hematoxylin-eosin staining method; conditions: in vivo, 168 h
# [6] = Cytotoxicity against human leukemia stem/progenitor cells assessed as cell viability at 5 uM after 18 hrs by annexin-V labeling-based flow cytometry; type: functional; conditions: in the assay text read “leukemia cells” for “leukemia stem/progenitor cells”, read-out: Activity
# Method in brief: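 Primary leukemia cells from AML patient blood were treated for 18 h in serum-free IMDM, then stained with CD34-APC and CD38-PECy7 for 30 min. After washing in cold PBS, cells were labelled with Annexin-V–FITC/PI for 15 min at room temperature and read by flow cytometry. Viability of total and CD34⁺ cells was normalized to untreated controls (mean, SD).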
# [7] = Mean retention time (0 to infinity) in mouse at 100 mg/kg, iv; type: ADME, organism-based; parameters: dose 100 mg/kg, route intravenous; conditions: in vivo; method in brief: as §1
# [8] = Antitumor activity against mixed-lineage human leukemia cells xenografted in NOD/SCID mouse assessed as reduction of CD45+CD33+ cells in bone marrow at 100 mg/kg, po qd administered every other day total of seven doses starting from 8 weeks post grafting measured on day 35 (reference value: 9.8 %); type: functional, Leukemia cell; parameters: scale not given: the % may be the effect or the level left
# [9] = Mean retention time (0 to t) in mouse at 100 mg/kg, iv; type: ADME, organism-based; parameters: dose 100 mg/kg, route intravenous; conditions: in vivo; method in brief: as §1
# [10] = Mean retention time (0 to infinity) in mouse at 150 mg/kg, po; type: ADME, organism-based; parameters: dose 150 mg/kg, route oral; conditions: in vivo; method in brief: as §2
# [11] = test system: Plasma; test: Drug metabolism in mouse plasma assessed as release of MCL; type: ADME, cell-free
# Method in brief: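 A 20 μL aliquot of prodrug solution was added to 980 μL blank mouse plasma and incubated at 37 °C. Prodrug and released parent drug concentrations were measured over time by HPLC (mean, SD, n = 4).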
# [12] = Cmax in mouse at 150 mg/kg, po; type: ADME, organism-based; parameters: dose 150 mg/kg, route oral; conditions: in vivo; method in brief: as §2
# [13] = test system: Mus musculus; test: Toxicity in BALB/c mouse assessed as pathological changes in heart at 1000 mg/kg, po administered as single dose by hematoxylin-eosin staining method; type: organism-based; parameters: dose 1000 mg/kg, route oral; conditions: in vivo
# Method in brief: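 BALB/c mice (16 in total, 8 male/8 female) were given aqueous DMAMCL by gavage as a single 1000 mg/kg dose or 500 mg/kg daily for seven doses. Water-only and untreated mice served as controls. One week later, tissues were fixed in 10% neutral-buffered formalin, embedded in paraffin, cut into 3 μm sections, stained with H&E and examined microscopically.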
# [14] = Antitumor activity against human leukemia stem/progenitor cells xenografted in NOD/SCID mouse assessed as survival rate at 100 mg/kg, po qd administered every other day total of seven doses starting from 8 weeks post grafting measured on day 85; type: functional
# Method in brief: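 NOD/SCID mice were sublethally irradiated (280cGay), then 6−10 h later given primary AML M5 patient cells via tail vein in PBS. From 8 weeks postinoculation, aqueous solution was given orally at 100 mg/kg every other day for seven doses. Survival was followed, Kaplan−Meier, n = 6 per treated group and n = 7 untreated controls. Survivors at day 85 had bone marrow analysed for human CD45⁺CD33⁺ cells.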
# [15] = Antitumor activity against human leukemia stem/progenitor cells xenografted in NOD/SCID mouse assessed as reduction of CD45+CD33+ cells in bone marrow at 100 mg/kg, po qd administered every other day total of seven doses starting from 8 weeks post grafting measured on day 85; type: functional; parameters: scale not given: the % may be the effect or the level left
# Method in brief: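 NOD/SCID mice, sublethally irradiated (280cGay), received primary AML M5 patient cells via tail vein in PBS 6−10 h later. From 8 weeks after engraftment, aqueous drug was given orally every other day for seven doses. Surviving mice were sacrificed on day 85 post-inoculation, and human CD45⁺CD33⁺ cells in bone marrow were measured by flow cytometry.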
# [16] = Volume of distribution in mouse at 100 mg/kg, iv; type: ADME, organism-based; parameters: dose 100 mg/kg, route intravenous; conditions: in vivo
# Method in brief: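 Male Kunming mice (20 2 g) were fasted 12 h with water available. An aqueous solution was dosed po (150 mg/kg) or iv (100 mg/kg), n = 5 per route. Blood was drawn from the orbital veins at set times to measure DMAMCL and released MCL. Parameters come from a noncompartmental model and are given as mean with SD.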
smiles,measurement,setting,value
CC1=C2CC[C@@](C)(O)[C@@H]2[C@H]2OC(=O)[C@@H](CN(C)C)[C@@H]2CC1.Cl [DIMETHYLAMINOMICHELIOLIDE HYDROCHLORIDE],half-life,[1],18.9 h
same,Activity,[2],Non-toxic
same,CL/F,[3],51.3 mL/min/kg
same,MTD at 168 h,[4],500 mg/kg
same,Activity,[5],Non-toxic
same,viability at 5 µM,[6],77.6%
same,MRT inf,[7],3.52 h
same,Activity,[8],0.14%
same,MRT last,[9],1.51 h
same,MRT inf,[10],9.85 h
same,Drug metabolism,[11],Active
same,Cmax,[12],19000 ng/mL
same,Activity,[13],Non-toxic
same,survival at 100 mg/kg,[14],33%
same,Activity,[15],0.005%
same,Vd,[16],88.2 L/kg
